In brackets after ≈: the same amount, converted by molar mass.
Experiments:
Bacillus anthracis [1] = experiment: Antimicrobial activity against Bacillus anthracis str. Ames infected in BALB/c mouse prophylaxis model assessed as mouse survival at 120 mg/kg, ip administered 48 hrs post infection every 72 hrs for 14 days measured after 42 days; type: functional; conditions: route intraperitoneal
Bacillus anthracis [2] = experiment: Antimicrobial activity against Bacillus anthracis str. Ames infected in BALB/c mouse prophylaxis model assessed as mouse survival at 120 mg/kg, ip administered 36 hrs post infection every 72 hrs for 14 days measured after 42 days; type: functional; conditions: route intraperitoneal
Bacillus anthracis [3] = experiment: Antimicrobial activity against Bacillus anthracis str. Ames infected in BALB/c mouse prophylaxis model assessed as mouse survival at 60 mg/kg, ip administered 48 hrs post infection every 36 hrs for 14 days measured after 42 days; type: functional; conditions: route intraperitoneal
Bacillus anthracis [4] = experiment: Antimicrobial activity against Bacillus anthracis str. Ames infected in BALB/c mouse prophylaxis model assessed as mouse survival at 60 mg/kg, ip administered 36 hrs post infection every 36 hrs for 14 days measured after 42 days; type: functional; conditions: route intraperitoneal
Bacillus anthracis [5] = experiment: Antimicrobial activity against Bacillus anthracis str. Ames infected in BALB/c mouse assessed as mouse survival at 30 mg/kg, ip bid administered 24 hrs post infection for 14 days measured after 42 days; type: functional; conditions: route intraperitoneal
Bacillus anthracis [6] = experiment: Antimicrobial activity against Bacillus anthracis str. Ames infected in BALB/c mouse prophylaxis model assessed as mouse survival at >=30 mg/kg, ip administered 24 hrs post infection every 36 hrs for 14 days measured after 42 days; type: functional
[7] = Ratio of fAUC in ICR mouse at 5 mg/kg, ip to MIC against Bacillus anthracis Ames; type: functional; conditions: route intraperitoneal
Summary of the method: (§1)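 Female ICR mice (23 to 27 g) received a single i.p. dose of 5 or 20 mg/kg in 5% glucose. Plasma was taken by cardiac puncture from 0.08 to 144 h, with 3 mice per dose and time point. Total drug was measured by microbiological agar diffusion, and parameters were derived noncompartmentally. Free values assume 1.6% unbound and are divided by the Ames-strain MIC.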

Bacillus anthracis [8] = experiment: Antimicrobial activity against Bacillus anthracis str. Ames infected in BALB/c mouse prophylaxis model assessed as mouse survival at >=15 mg/kg, ip administered 24 hrs post infection every 36 hrs for 14 days measured after 42 days; type: functional
Mus musculus [9] = experiment: T>MIC in ICR mouse at 20 mg/kg, ip; type: ADME, organism-based; design: dose 20 mg/kg, route intraperitoneal; conditions: in vivo
[10] = Ratio of fCmax in ICR mouse at 5 mg/kg, ip after 2 hrs to MIC for Bacillus anthracis Ames; type: functional; conditions: route intraperitoneal; summary of the method: as §1
Mus musculus [11] = experiment: T>MIC in ICR mouse at 5 mg/kg, ip; type: ADME, organism-based; design: dose 5 mg/kg, route intraperitoneal; conditions: in vivo
[12] = AUC (0-infinity) in ICR mouse at 20 mg/kg, iv; type: ADME, organism-based; design: time infinity, dose 20 mg/kg, route intravenous; conditions: plasma
Summary of the method: (§2)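 Female ICR mice, 23 to 27 g, given single 5 or 20 mg/kg doses i.p. or i.v. (tail vein) in 5% glucose. Plasma was taken by cardiac puncture under halothane at 0.08 to 144 h, with 3 mice per route, dose and time point. Total drug was measured by microbiological agar diffusion assay; parameters came from noncompartmental analysis.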

[13] = AUC (0-infinity) in ICR mouse at 20 mg/kg, ip; type: ADME, organism-based; design: time infinity, dose 20 mg/kg, route intraperitoneal; conditions: plasma; summary of the method: as §2
[14] = AUC (0-infinity) in ICR mouse at 5 mg/kg, iv; type: ADME, organism-based; design: time infinity, dose 5 mg/kg, route intravenous; conditions: plasma; summary of the method: as §2
[15] = Plasma concentration in ICR mouse at 20 mg/kg, ip after 6 days; type: ADME, organism-based; design: dose 20 mg/kg, route intraperitoneal; summary of the method: as §2
[16] = AUC (0-infinity) in ICR mouse at 5 mg/kg, ip; type: ADME, organism-based; design: dose 5 mg/kg, route intraperitoneal, time infinity; conditions: plasma; summary of the method: as §2
[17] = Half life in ICR mouse at 20 mg/kg, ip; type: ADME, organism-based; design: dose 20 mg/kg, route intraperitoneal; conditions: in vivo; summary of the method: as §2
[18] = Cmax in ICR mouse at 20 mg/kg, ip after 2 hrs; type: ADME, organism-based; design: dose 20 mg/kg, route intraperitoneal; conditions: in vivo; summary of the method: as §2
[19] = Half life in ICR mouse at 5 mg/kg, ip; type: ADME, organism-based; design: dose 5 mg/kg, route intraperitoneal; conditions: in vivo; summary of the method: as §2
[20] = Cmax in ICR mouse at 5 mg/kg, ip after 2 hrs; type: ADME, organism-based; design: dose 5 mg/kg, route intraperitoneal; conditions: in vivo; summary of the method: as §2
Bacillus anthracis [21] = experiment: Antimicrobial activity against Bacillus anthracis str. Ames after 18-24 hrs by broth microdilution method; type: functional
[22] = AUC in patient with skin and soft tissue infections at 1000 mg, iv after 7 days; type: ADME, organism-based; conditions: human, plasma
Bacillus anthracis [23] = experiment: Antimicrobial activity against Bacillus anthracis after 18-24 hrs by broth microdilution method; type: functional
[24] = Ratio of fCmax in ICR mouse at 20 mg/kg, ip single dose after 2 hrs to MIC for Bacillus anthracis Ames; type: functional; conditions: route intraperitoneal; summary of the method: as §1
[25] = Ratio of fAUC in ICR mouse at 20 mg/kg, ip to MIC against Bacillus anthracis Ames; type: functional; conditions: route intraperitoneal; summary of the method: as §1
Mus musculus [26] = experiment: fCmax in ICR mouse at 5 mg/kg, ip after 2 hrs; type: ADME, organism-based; design: dose 5 mg/kg, route intraperitoneal; conditions: in vivo
Mus musculus [27] = experiment: fCmax in ICR mouse at 20 mg/kg, ip after 2 hrs; type: ADME, organism-based; design: dose 20 mg/kg, route intraperitoneal; conditions: in vivo
Mus musculus [28] = experiment: fAUC in ICR mouse at 5 mg/kg, ip; type: ADME, organism-based; design: dose 5 mg/kg, route intraperitoneal; conditions: in vivo
Mus musculus [29] = experiment: fAUC in ICR mouse at 20 mg/kg, ip; type: ADME, organism-based; design: dose 20 mg/kg, route intraperitoneal; conditions: in vivo

Question: Which Activity (Bacillus anthracis [1]) does the source give for CN[C@H]1C(=O)N[C@@H]2Cc3ccc(cc3)Oc3cc4cc(c3O[C@@H]3O[C@H](C(=O)O)[C@@H](O)[C@H](O)[C@H]3NC(=O)CCCCCCCCC(C)C)Oc3ccc(cc3Cl)[C@@H](O)[C@@H]3NC(=O)[C@H](NC(=O)[C@@H]4NC(=O)[C@@H](NC2=O)c2cc(cc(O)c2Cl)Oc2cc1ccc2O)c1ccc(O)c(c1)-c1c(O[C@H]2O[C@H](CO)[C@@H](O)[C@H](O)[C@@H]2O)cc(O)cc1[C@@H](C(=O)NCCCN(C)C)NC3=O [DALBAVANCIN] here?
Answer: 70%

Question: What about the Activity (Bacillus anthracis [2]) of the same molecule?
Answer: 70%

Question: And the Activity (Bacillus anthracis [3])?
Answer: 70%

Question: And the Activity (Bacillus anthracis [4])?
Answer: 70%

Question: What about the Activity (Bacillus anthracis [5]) of the same molecule?
Answer: 100%

Question: And the Activity (Bacillus anthracis [6])?
Answer: 80%

Question: What about the Ratio [7] of the same molecule?
Answer: 46.7

Question: And the Activity (Bacillus anthracis [8])?
Answer: 80%

Question: And the “T>MIC” value (Mus musculus [9])?
Answer: 38 h

Question: And the Ratio [10]?
Answer: 4

Question: And the “T>MIC” value (Mus musculus [11])?
Answer: 17.8 h

Question: And the AUC(0-inf) [12]?
Answer: 1070 µg·h/mL

Question: What about the AUC(0-inf) [13] of the same molecule?
Answer: 848 µg·h/mL

Question: And the AUC(0-inf) [14]?
Answer: 200 µg·h/mL

Question: What about the concentration at 144 h [15] of the same molecule?
Answer: ≥ 400 ng/mL

Question: And the AUC(0-inf) [16]?
Answer: 176 µg·h/mL

Question: And the half-life [17]?
Answer: 53.4 h

Question: What about the Cmax [18] of the same molecule?
Answer: 71300 ng/mL

Question: And the half-life [19]?
Answer: 53.4 h

Question: What about the Cmax [20] of the same molecule?
Answer: 15200 ng/mL

Question: And the MIC (Bacillus anthracis [21])?
Answer: 0.06 µg/mL (≈ 0.033 µM)

Question: What about the AUC at 168 h [22] of the same molecule?
Answer: 756 µg·h/mL

Question: What about the MIC50 (Bacillus anthracis [23]) of the same molecule?
Answer: 0.06 µg/mL (≈ 0.033 µM)

Question: And the MIC90 (Bacillus anthracis [23])?
Answer: 0.25 µg/mL (≈ 0.138 µM)

Question: And the Ratio [24]?
Answer: 19

Question: And the Ratio [25]?
Answer: 227

Question: And the fCmax (Mus musculus [26])?
Answer: 0.24 mg/L

Question: What about the fCmax (Mus musculus [27]) of the same molecule?
Answer: 1.14 mg/L

Question: And the fAUC (Mus musculus [28])?
Answer: 2.8 µg·h/mL

Question: What about the fAUC (Mus musculus [29]) of the same molecule?
Answer: 13.6 µg·h/mL

Question: With CN[C@H](CC(C)C)C(=O)N[C@H]1C(=O)N[C@@H](CC(N)=O)C(=O)N[C@H]2C(=O)N[C@H]3C(=O)N[C@H](C(=O)N[C@H](C(=O)O)c4cc(O)cc(O)c4-c4cc3ccc4O)[C@H](O)c3ccc(c(Cl)c3)Oc3cc2cc(c3O[C@@H]2O[C@H](CO)[C@@H](O)[C@H](O)[C@H]2O[C@H]2C[C@](C)(N)[C@H](O)[C@H](C)O2)Oc2ccc(cc2Cl)[C@H]1O [VANCOMYCIN] as the molecule, how does the MIC (Bacillus anthracis [23]) read?
Answer: 2 µg/mL (≈ 1.38 µM)

Reference: ChEMBL document CHEMBL1240390, “Activity of dalbavancin against Bacillus anthracis in vitro and in a mouse inhalation anthrax model” (Antimicrob Agents Chemother, 2010)
